ChEMBL document CHEMBL3098014 (Bioorg Med Chem, 2014)

Columns and labels:
Transporter = Transporter (Rattus norvegicus, UniProt Q63380); test: Displacement of [3H]-dopamine from rat cerebral cortex NET after 7 mins; assay type: tissue-based
[1] = biological target: Sodium-dependent serotonin transporter (Rattus norvegicus, UniProt P31652); test: Displacement of [3H]5-HT from rat cerebral cortex SERT after 10 mins; assay type: tissue-based
Method in brief: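 Rat cerebral cortex tissue. Inhibition of [3H]5-HT (27.9 Ci/mmol) uptake, accumulation measured over 10 min. Drug stocks included an added 0.01% (w/v) BSA. Five or more triplicate concentrations bracketing the IC50, converted to Ki by Cheng-Prusoff. Mean ± SEM from three to eight independent experiments.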

[2] = biological target: Sodium-dependent dopamine transporter (Rattus norvegicus, UniProt P23977); test: Displacement of [3H]-dopamine from rat striatum DAT after 5 mins
Sequence of Sodium-dependent dopamine transporter (P23977 whole entry): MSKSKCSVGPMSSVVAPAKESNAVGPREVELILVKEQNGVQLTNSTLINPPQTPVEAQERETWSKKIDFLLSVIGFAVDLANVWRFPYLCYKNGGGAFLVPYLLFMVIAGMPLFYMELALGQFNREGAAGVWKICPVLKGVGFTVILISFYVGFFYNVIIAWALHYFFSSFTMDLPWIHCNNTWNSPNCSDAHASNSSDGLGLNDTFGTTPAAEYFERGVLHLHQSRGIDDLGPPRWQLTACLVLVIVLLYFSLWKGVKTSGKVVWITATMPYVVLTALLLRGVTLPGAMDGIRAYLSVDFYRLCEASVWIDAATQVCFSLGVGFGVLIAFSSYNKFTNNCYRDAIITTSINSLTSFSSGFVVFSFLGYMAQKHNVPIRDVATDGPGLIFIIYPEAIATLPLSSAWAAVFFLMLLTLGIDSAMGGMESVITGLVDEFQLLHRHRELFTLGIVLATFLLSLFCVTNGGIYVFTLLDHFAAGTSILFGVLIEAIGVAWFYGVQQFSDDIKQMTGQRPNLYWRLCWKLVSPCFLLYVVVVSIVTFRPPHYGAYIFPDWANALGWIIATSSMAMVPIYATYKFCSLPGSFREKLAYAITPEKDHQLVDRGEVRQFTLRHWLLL
Method in brief: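 Uptake inhibition in rat striatal tissue: [3H]dopamine (45.0 Ci/mmol) accumulation measured over 5 min. Drug stocks contained an extra 0.01% (w/v) BSA. At least five concentrations, each in triplicate, spaced evenly around the IC50. IC50 converted to Ki via Cheng-Prusoff. Average ± SEM of three to eight independent experiments.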

Sequence of Sodium-dependent serotonin transporter (P31652 whole entry): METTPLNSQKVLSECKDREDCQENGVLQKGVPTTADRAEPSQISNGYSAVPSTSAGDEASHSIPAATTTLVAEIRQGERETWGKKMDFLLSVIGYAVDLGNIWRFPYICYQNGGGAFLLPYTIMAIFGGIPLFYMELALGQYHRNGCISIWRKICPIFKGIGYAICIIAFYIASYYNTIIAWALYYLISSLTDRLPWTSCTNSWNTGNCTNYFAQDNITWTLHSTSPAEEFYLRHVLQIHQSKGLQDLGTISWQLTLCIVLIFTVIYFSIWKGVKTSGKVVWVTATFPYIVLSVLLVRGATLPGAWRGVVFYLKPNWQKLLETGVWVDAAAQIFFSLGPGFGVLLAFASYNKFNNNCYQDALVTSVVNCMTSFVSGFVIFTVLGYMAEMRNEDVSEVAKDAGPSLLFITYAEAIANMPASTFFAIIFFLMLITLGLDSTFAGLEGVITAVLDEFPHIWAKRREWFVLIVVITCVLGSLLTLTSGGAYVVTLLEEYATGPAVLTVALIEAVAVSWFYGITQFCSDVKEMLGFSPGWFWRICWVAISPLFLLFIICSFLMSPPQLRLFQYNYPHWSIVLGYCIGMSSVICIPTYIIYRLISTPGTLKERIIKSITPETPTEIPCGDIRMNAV
Sequence of Transporter (Q63380 whole entry): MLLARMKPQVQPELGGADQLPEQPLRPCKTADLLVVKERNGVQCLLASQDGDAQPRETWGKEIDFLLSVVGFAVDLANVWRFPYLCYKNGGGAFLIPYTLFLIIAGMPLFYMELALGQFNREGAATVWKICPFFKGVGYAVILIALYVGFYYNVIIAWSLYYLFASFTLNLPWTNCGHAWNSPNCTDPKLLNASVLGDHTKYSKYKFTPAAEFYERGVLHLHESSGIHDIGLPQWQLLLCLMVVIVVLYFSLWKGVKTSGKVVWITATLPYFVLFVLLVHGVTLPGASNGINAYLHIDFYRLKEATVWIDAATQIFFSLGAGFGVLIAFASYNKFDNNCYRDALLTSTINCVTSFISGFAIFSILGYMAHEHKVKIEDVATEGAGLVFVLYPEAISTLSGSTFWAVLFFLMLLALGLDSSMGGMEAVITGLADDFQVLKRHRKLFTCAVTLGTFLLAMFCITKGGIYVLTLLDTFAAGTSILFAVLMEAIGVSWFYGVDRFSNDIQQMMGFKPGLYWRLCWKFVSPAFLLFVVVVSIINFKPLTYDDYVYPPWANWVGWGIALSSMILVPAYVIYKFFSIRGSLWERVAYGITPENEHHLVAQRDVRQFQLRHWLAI

Compound	Ki (Transporter)	Ki [1]	Ki [2]
Nc1ccc(CN[C@H]2CC[C@@H](C(c3ccccc3)c3ccccc3)OC2)cc1	12.6 nM	–	–
Oc1ccc(CN[C@H]2CC[C@@H](Cc3ccccc3)OC2)cc1	240 nM	2500 nM	–
Oc1ccc(CN[C@@H]2CO[C@H](C(c3ccc(F)cc3)c3ccc(F)cc3)C[C@H]2O)cc1	4.2 nM	58.4 nM	38.4 nM
Fc1ccc(C(c2ccc(F)cc2)[C@@H]2CC[C@H](NCc3ccc4c(c3)CCO4)CO2)cc1	6.1 nM	3 nM	11.2 nM
Nc1ccc(CN[C@H]2CC[C@@H](C(c3ccc(F)cc3)c3ccc(F)cc3)OC2)cc1	8.4 nM	69.1 nM	32.5 nM
Oc1ccc(CN[C@H]2CC[C@@H](CCC(c3ccccc3)c3ccccc3)OC2)cc1	37.7 nM	473 nM	45.7 nM

Results, then the compound that gave them:

Ki (Transporter)	Ki [1]	Ki [2]	Compound
1510 nM	1150 nM	943 nM	Oc1ccc(CN[C@@H]2CO[C@H](C(c3ccccc3)c3ccccc3)C2)cc1
165 nM	150 nM	260 nM	Oc1ccc(CCN[C@@H]2CO[C@H](C(c3ccccc3)c3ccccc3)C2)cc1
198 nM	358 nM	266 nM	COc1ccc(CCN[C@@H]2CO[C@H](C(c3ccccc3)c3ccccc3)C2)cc1
196 nM	1350 nM	586 nM	Fc1ccc(CCN[C@@H]2CO[C@H](C(c3ccccc3)c3ccccc3)C2)cc1
427 nM	2050 nM	642 nM	c1ccc(CCN[C@@H]2CO[C@H](C(c3ccccc3)c3ccccc3)C2)cc1
975 nM	408 nM	3690 nM	Oc1ccc(CN[C@H]2CO[C@H](C(c3ccccc3)c3ccccc3)C2)cc1
739 nM	844 nM	454 nM	c1ccc(CCN[C@H]2CO[C@H](C(c3ccccc3)c3ccccc3)C2)cc1
181 nM	346 nM	245 nM	Oc1ccc(CN[C@H]2CC[C@@H](CC(c3ccccc3)c3ccccc3)OC2)cc1
